SR-BI HDL uptake – mouse SR-BI HDL lipid transfer inhibition; ldlA[mSR-BI] CHO cells, DiI-HDL uptake fluorescence, 3 h; 320,000 tested, 0.96% active; inhibition, % at 12.5 µM; AID 488896; Q61009;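 active means mean replicate inhibition of at least 70% and a set share of replicates each scoring 70 or more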;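 further: 0% = median of neutral control wells and 100% = median of positive control wells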
Target sequence (Q61009 whole entry, looked up): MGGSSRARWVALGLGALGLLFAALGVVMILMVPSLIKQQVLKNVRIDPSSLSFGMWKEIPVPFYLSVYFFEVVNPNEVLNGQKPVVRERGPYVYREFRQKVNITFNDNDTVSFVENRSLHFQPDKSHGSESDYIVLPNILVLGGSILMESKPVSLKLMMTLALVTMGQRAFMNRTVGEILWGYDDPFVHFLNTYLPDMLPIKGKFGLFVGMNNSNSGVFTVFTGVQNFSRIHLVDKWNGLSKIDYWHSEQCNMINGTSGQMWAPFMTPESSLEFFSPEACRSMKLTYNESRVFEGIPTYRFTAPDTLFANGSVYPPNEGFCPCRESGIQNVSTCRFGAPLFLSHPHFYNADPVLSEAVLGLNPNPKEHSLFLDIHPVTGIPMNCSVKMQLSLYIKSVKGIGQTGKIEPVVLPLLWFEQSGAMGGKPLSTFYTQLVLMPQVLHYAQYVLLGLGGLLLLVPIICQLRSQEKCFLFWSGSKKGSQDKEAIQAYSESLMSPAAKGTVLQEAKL
SR-BI DiI-HDL act – SR-BI HDL lipid transfer activation; 320,000 tested, 0.096% active; CHO ldlA[mSR-BI] cells, DiI-HDL uptake fluorescence, 3 h; 100 = double the neutral-control signal; activation, % at 12.5 µM;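 active means mean replicate activation of at least 60% and every replicate at or above 60%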;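 further: 0% = median plate neutral-control signal and 100% = twice that signal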
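Test system: SR-BI-overexpressing, LDLR-lacking CHO cells; Medium: Ham's F12 with 0.5% BSA, HEPES 25 mM, pH 7.4; Schedule: 3 h, 37 °C; Technique: bottom-read fluorescence, 550/595 nm.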
H9c2 TAG inh – triacylglycerol accumulation inhibition; inhibition, % at 12.5 µM; AID 651582; 230,000 tested, 0.66% active; H9c2 cells, Nile Red lipid (TAG) fluorescence; cells loaded with 200 µM oleic acid;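 active means pattern-corrected inhibition of lipid staining of at least 50% with the nuclear-stain viability signal not falling by more than 50%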;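 further: 0% = DMSO wells and 100% = triacsin C control wells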
SMARCA2 activ – activators of SMARCA2 function | MG213 cells, MMTV-luciferase reporter, dexamethasone, overnight | activation, % at 9.1 µM | 370,000 tested, 1% active | AID 652017; in the data active means activation above about 7.8%;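 further: 0% = vehicle wells and 100% = reference activator wells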
Vif inh – inhibitors of HIV Vif; HEK293T cells, Vif self-association by quenched fluorescence, imaging, 24 h; 340,000 tested, 0.35% active; inhibition, % at 7.49 µM; AID 602346; in the data active means inhibition above about 50%, passing the limit was not always enough
SMARCA2 act conf – SMARCA2 activation, confirmation screen; shares compounds with SMARCA2 activ; activation, % at 9.1 µM; AID 652260; MG213 cells, MMTV-luciferase with dexamethasone, luminescence, overnight; MG213 cells expressing E1A, Rb sequestered; DMSO wells 0%, reference activator 100%; 3,500 tested, 30% active;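 active means activation above its plate's cutoff, the mean activation of tested wells plus 3 SD, cut at about 7.9% in these data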
VP16 Luc act – counter-screen for SMARCA2 activators: GAL4-VP16 luciferase reporter activation. HEK293 GAL4-VP16 pG5luc reporter, luciferase luminescence; scaled: DMSO wells 0%, SAHA wells 100%. shares compounds with SMARCA2 activ. 3,500 tested, 41% active. activation, % at 9.1 µM;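 active means activation above the solvent-only control well mean plus 3 SD, averaged across control plates, cut at about 5.2% in these data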
Numbers without * were called inactive; · = not tested or not shown. A selection: hits, their analogues and other compounds. The true share with any hit is near 2.5%.

SMILES | SR-BI HDL uptake | SR-BI DiI-HDL act | H9c2 TAG inh | SMARCA2 activ | Vif inh | SMARCA2 act conf | VP16 Luc act
C#CCOCCOCCOCCNc1nc(N2CCN(C(=O)CCCCCCCCCCNC(=O)[C@H]([C@@H](C)CC)n3cc(CCCCN=C(N)N)nn3)CC2)nc(N2CCN(C(=O)CCCCCCCCCCNC(=O)[C@H](CO)n3cc(CCCCCN)nn3)CC2)n1 | 59 | -59 | -36 | · | 21 | · | ·
O=C(NCCCl)Nc1cccc(Br)c1 | -27 | 27 | 11 | -3 | -4 | · | ·
CCSc1ccc(-c2ccc(C)cc2)nn1 | -2 | 2 | 1 | 13* | -3 | 14* | 9.5*
Nc1ncnc(Sc2ncccn2)c1[N+](=O)[O-] | -23 | 23 | 26 | 18* | 2 | -13 | 2
COc1ccc(OCC(=O)N/N=C(\C)CC(=O)Nc2ccc(OC)cc2[N+](=O)[O-])cc1 | -5 | 5 | -3 | 8.7* | -3 | -3 | 2
COC(=O)N1Cc2ccnnc2CC1c1ccccc1-c1ccc(F)cc1 (stereo not given) | · | · | · | -3 | · | · | ·
CCCn1c(=NC(=O)c2ccco2)c(C(=O)OCC)cc2c(=O)n3ccccc3nc21 | -15 | 15 | · | 13* | · | 4 | 2
O/N=C(/CCc1ccccc1)c1ccc2c(c1)OCCO2 | 28 | -28 | -11 | 12* | -1 | 12* | 12*
COC(=O)c1cc2c(c3c4cc(OC)ccc4n(C(=O)c4ccccc4)c13)C(=O)N(C1CCCCC1)C2 | · | · | · | -1 | · | · | ·
CCOc1ccccc1NC(=O)c1ccc(OCC(=O)N2CCOCC2)c(OC)c1 | 31 | -31 | -7 | -3 | 0 | · | ·
Cc1ccc(-c2cc(C(=O)NCc3cnn(C)c3)c3cc(Br)ccc3n2)cc1 | 40 | -40 | · | 12* | -6 | 2 | 6.6*
CCOC(=O)c1c(C)[nH]c(C(=O)COC(=O)c2ccco2)c1C | 29 | -29 | -25 | 10* | 9 | 7 | 0
CCCNC(=O)N[C@H]1CC[C@@H](CCn2cc(-c3cccc(F)c3)nn2)O[C@@H]1CO | · | · | · | -2 | · | · | ·
CCCCNC(=O)C[C@H]1C[C@@]2(C(=O)OC)C(=C[C@H](C3CCCC3)O[C@@H]2C)N(Cc2ccccc2)C1=O | · | · | · | 3 | · | · | ·
COCc1cc(C)nc(SCC(=O)Nc2ccc(C)c(C)c2)c1C#N | 52 | -52 | -26 | 8.1* | -14 | 4 | 4
C/C(=N\NC(=O)Cc1c(C)[nH][nH]c1=O)c1ccc(Cl)c(Cl)c1 | · | · | 11 | 8.0* | 2 | 0 | 3
COc1cc(NC(=O)c2ccno2)cc(C(=O)Nc2cccc(C(F)(F)F)c2)c1 | 16 | -16 | -2 | -1 | -1 | · | ·
Cc1ccc(-c2ccc(CCC(=O)O)n2NC(N)=S)cc1 | 8 | -8 | -1 | 8.4* | 5 | -1 | 1
CCN(CC)S(=O)(=O)c1cc(NC(=O)C(C)N(C)CC(=O)Nc2c(C)cccc2C)ccc1C (stereo not given) | 17 | -17 | · | 9.2* | 0 | -3 | 0
Nc1nc(SCC(=O)N2CCCc3ccccc32)[nH]c(=O)c1-c1ccccc1 | 2 | -2 | · | 11* | 9 | -3 | 1
O=C(CNC(=O)c1cccs1)c1ccc(Cl)cc1 | 6 | -6 | · | 8.8* | 8 | 10* | 12*
COc1cccc2c1C(=O)c1c(O)c3c(c(O)c1C2=O)C[C@@](O)(C(=O)CO)C[C@@H]3OC1CC(N)C(O)C(C)O1 (stereo not given in full) | -21 | 21 | 36 | -11 | -6 | · | ·
O=C1CN(C(=S)NC(=O)c2ccc(-c3ccccc3)cc2)CCN1 | 7 | -7 | 0 | 10* | 16 | 7 | 4
Cc1cc(=O)oc2cc(NC(=O)c3ccccc3C(=O)O)ccc12 | · | · | · | 3 | -4 | · | ·
O=C(Nc1ccc2c(c1)oc1ccccc12)c1ccc2c(c1)OCO2 | 38 | -38 | -3 | 8.9* | -10 | 7 | -1
SMILES | SR-BI HDL uptake | SR-BI DiI-HDL act | H9c2 TAG inh | SMARCA2 activ | Vif inh | SMARCA2 act conf | VP16 Luc act
CCCC(=O)Nc1nc(-c2ccc3c(c2)CCN3S(C)(=O)=O)cs1 | 69 | -69 | · | -3 | 1 | · | ·
CCN(CCN(C)C)C(=O)C1CCN(S(=O)(=O)c2c(C)noc2/C=C/c2ccccc2F)CC1 | 25 | -25 | · | -2 | 0 | · | ·
COC(=O)C1=C(C)N(Cc2ccccc2C(F)(F)F)C(=NCc2cc(OC)c(OC)c(OC)c2)NC1c1ccccc1 (stereo not given) | · | · | · | -2 | · | · | ·
CCOc1ccccc1NC(=O)CSc1nc2ccccc2nc1N1CCCC1 | 16 | -16 | 18 | 8.3* | -6 | -3 | 0
Cc1cnc(NC(=O)CCCc2nc3ccccc3s2)s1 | 18 | -18 | 16 | 27* | -1 | 29* | -1
Cc1ccccc1-n1c(=O)cc(N2CCN(Cc3ccccc3)CC2)[nH]c1=O | -13 | 13 | -1 | -2 | · | · | ·
Cc1cc(Br)c2nc(-c3ccc(Cl)cc3)c(Cc3cccc(Cl)c3)n2c1 | · | · | · | -3 | · | · | ·
Cc1ccccc1NC(=O)CN1C(=O)NC2(CCc3ccccc32)C1=O (stereo not given) | -7 | 7 | -21 | 0 | 3 | · | ·
O=C1OC(/C(=C\Nc2cc(Cl)ccc2O)[N+](=O)[O-])c2ccccc21 (stereo not given) | 0 | 0 | 6 | 33* | 29 | 5 | -1
CC(=O)Nc1ccc(/C=C/c2nc3ccccc3o2)cc1 | 47 | -47 | · | 3 | -1 | · | ·
COc1ccc(Cl)cc1NC(=O)CSc1nnc(C)c(=O)n1N | 3 | -3 | 13 | 8.3* | -6 | 6 | 0
COc1cccc(C(=O)Nc2cc(=O)n(C)c(=O)n2C)c1OC | -8 | 8 | 9 | 8.3* | 17 | -3 | 3
COc1ccc(C(=O)NNC(=O)c2ccc3ccccc3n2)cc1 | -2 | 2 | -11 | 15* | -11 | -14 | 4
C/C(=N\NC(=O)c1ccc(F)cc1)c1ccccn1 | · | · | · | 9.6* | 11 | -12 | -3
Cc1cccc(C)c1NC(=O)[C@@H]1CC(=O)O[C@@H]1c1ccccc1 | · | · | · | -4 | · | · | ·
COC(=O)[C@]12C[C@H](CC(=O)NCCCCc3ccccc3)C(=O)N(Cc3ccc4c(c3)OCO4)C1=C[C@H](COCc1ccccc1)O[C@@H]2C | · | · | · | 0 | · | · | ·
CSc1ncc(OCc2ccccc2)c(=O)[nH]1 | -8 | 8 | 3 | 10* | -7 | 0 | 0
COc1ccc(C(=O)C(=O)N2CCN(S(=O)(=O)c3cccc4c(N(C)C)cccc34)CC2)cc1OC | · | · | · | -3 | · | · | ·
Cc1ccc(NC(=O)CSc2cccc[n+]2[O-])c([N+](=O)[O-])c1 | 3 | -3 | -7 | 8.4* | 6 | 0 | 1
COc1ccc(-c2c(C(=O)c3ccc(Br)cc3)[nH]c(N)c2C(=O)NCCc2c[nH]c3ccccc23)cc1OC | · | · | · | -2 | · | · | ·
COc1cccc(CNc2nc3ccccc3n2C)c1O | 14 | -14 | -14 | 9.5* | -4 | 11* | 9.6*
O=C(N[C@@H]1C/C=C\C[C@H](CC(=O)N(CCO)Cc2ccccc2)C(=O)N[C@@H](Cc2ccccc2)COC1=O)OCC1c2ccccc2-c2ccccc21 | 46 | -46 | -5 | 0 | -4 | · | ·
O=C(N/N=C/C1CC2CCC1C2)c1ccc2c(c1)OCO2 (stereo not given) | -7 | 7 | · | 8.2* | 0 | -1 | -1
COc1ccc(-c2cc(C(=O)c3c(N)n(C)c(=O)n(C)c3=O)c3ccccc3n2)cc1 | · | · | 4 | 8.2* | -3 | 8.8* | 7.3*
O=c1ccn([C@@H]2O[C@H](CNCc3cccn3-c3nccs3)[C@@H](O)[C@H]2O)c(=O)[nH]1 | · | · | · | -2 | 1 | · | ·
